Laboratory results from ChEMBL document CHEMBL3576810, “Pentacyclic antibiotics from a tidal mud flat-derived actinomycete” (J Nat Prod, 2015).
Values after ≈ are worked out from the molar mass of the structure shown. Active and inactive are the calls of the source. The calls are words filed in the database; no cut-off is given here.

Legend:
Staphylococcus aureus = test: Antibacterial activity against Staphylococcus aureus ATCC 25923 incubated for 12 hrs at 37 degC; format: functional; conditions: ATCC 25923, 12 h
Method in brief: (§1)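 Bacteria grown overnight in LB broth at 37 °C, centrifuged and washed twice in sterile water. DMSO compound stocks serially 2-fold diluted in Plate Count Broth over 50 to 0.8 μg/mL. Inoculum 5 × 10^5 cfu/mL final, 12 h at 37 °C. MIC taken as lowest concentration with no visible growth. Ampicillin reference.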

Kocuria rhizophila = test: Antibacterial activity against Kocuria rhizophila NBRC 12708 incubated for 12 hrs at 37 degC; format: functional; conditions: NBRC 12708, 12 h; method in brief: as §1
Candida albicans = test: Antifungal activity against Candida albicans ATCC 10231; format: functional
Method in brief: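 C. albicans grown in YPD medium for 48 h at 28 °C, centrifuged and washed twice with sterile water. Cells (5 × 10^4 cells/mL) in potato dextrose broth with test compound in DMSO (0.5% final). DMSO solvent control; amphotericin B positive control.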

[1] = Cytotoxicity against human SKHEP1 cells after 72 hrs by sulforhodamine B assay; format: functional, cell-based; conditions: SK-HEP1, 72 h
Method in brief: (§2)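 Cells seeded at 3 × 10^4 cells/mL and exposed to a range of compound concentrations at 37 °C, 5% CO2, for 72 h. Fixed with 10% TCA for 1 h, stained with 0.4% SRB in 1% acetic acid, dye dissolved in 10 mM Tris pH 10.0. Survival expressed relative to solvent control; IC50 by nonlinear regression. Etoposide positive control.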

K562 = test: Cytotoxicity against human K562 cells after 72 hrs by sulforhodamine B assay; format: functional, cell-based; conditions: K562, 72 h; method in brief: as §2
Salmonella enterica = test: Antibacterial activity against Salmonella enterica ATCC 14028 incubated for 12 hrs at 37 degC; format: functional; conditions: ATCC 14028, 12 h; method in brief: as §1
Bacillus subtilis = test: Antibacterial activity against Bacillus subtilis ATCC 6633 incubated for 12 hrs at 37 degC; format: functional; conditions: ATCC 6633, 12 h; method in brief: as §1
MDA-MB-231 = test: Cytotoxicity against human MDA-MB-231 cells after 72 hrs by sulforhodamine B assay; format: functional, cell-based; conditions: MDA-MB-231, 72 h; method in brief: as §2
A549 = test: Cytotoxicity against human A549 cells after 72 hrs by sulforhodamine B assay; format: functional, cell-based; conditions: A549, 72 h; method in brief: as §2
Aspergillus fumigatus = test: Antifungal activity against Aspergillus fumigatus HIC 6094; format: functional
Method in brief: (§3)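 Fungi grown on potato dextrose agar for 2 weeks at 28 °C. Spores harvested, washed twice and suspended at 5 × 10^5 spores/mL, then diluted into potato dextrose broth (5 × 10^4 cells/mL) with test compound in DMSO (0.5% final). DMSO solvent control; amphotericin B positive control.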

HCT-116 = test: Cytotoxicity against human HCT116 cells after 72 hrs by sulforhodamine B assay; format: functional, cell-based; conditions: HCT-116, 72 h; method in brief: as §2
Proteus hauseri = test: Antibacterial activity against Proteus hauseri NBRC 3851 incubated for 12 hrs at 37 degC; format: functional; conditions: NBRC 3851, 12 h; method in brief: as §1
[2] = Cytotoxicity against human SNU638 cells after 72 hrs by sulforhodamine B assay; format: functional, cell-based; conditions: SNU-638, 72 h; method in brief: as §2
[3] = Inhibition of Staphylococcus aureus ATCC 6538p sortase A delta24 mutant using H2N-Abz-LPXTG-Dap(Dnp)-NH2 fluorescent substrate incubated for 1 hr by fluorescence based assay
Method in brief: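 Recombinant SrtAΔ24 (24 μg), srtA gene from S. aureus ATCC 6538p. Buffer 50 mM Tris-HCl, 150 mM NaCl, pH 7.5, 5 mM CaCl2, with 1 μg Abz-LPXTG-Dap(Dnp) peptide, 1 mM pentaglycine and compound at several concentrations (0.5% DMSO final). 1 h at 37 °C. Fluorescence read at excitation 317 nm, emission 420 nm. p-Hydroxymercuribenzoic acid positive control.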

[4] = test system: Trichophyton mentagrophytes; test: Antifungal activity against Trichophyton mentagrophytes IFM 40996; format: functional, organism-based; method in brief: as §3
Trichophyton rubrum = test: Antifungal activity against Trichophyton rubrum NBRC 9185; format: functional, organism-based; method in brief: as §3

Row | Compound | MIC (Staphylococcus aureus) | MIC (Kocuria rhizophila) | MIC (Candida albicans) | IC50 [1] | IC50 (K562) | MIC (Salmonella enterica) | MIC (Bacillus subtilis) | IC50 (MDA-MB-231) | IC50 (A549) | MIC (Aspergillus fumigatus) | IC50 (HCT-116) | MIC (Proteus hauseri) | IC50 [2] | IC50 [3] | MIC [4] | MIC (Trichophyton rubrum)
1 | COc1ccc2oc3c(O)c4c(c(O)c3c(=O)c2c1O)-c1c(cc(CC(C)=O)c(C(=O)N[C@@](C)(CO)C(=O)O)c1O)CC4 | 10.5 µM | 10.5 µM | 21.1 µM (≈ 12.5 µg/mL) | 1.9 µM | > 100 µM | 0.7 µM | 0.7 µM | 1.2 µM | 1.7 µM | 84.3 µM (≈ 50 µg/mL) | 0.9 µM | 21.1 µM | 0.8 µM | 43.2 µM |  | 
2 | CC(=O)Cc1cc(O)c2c(c1)CCc1c-2cc2c(c1O)C(=O)c1c(O)cc(O)cc1C2=O | > 100 µg/mL | > 100 µg/mL | inactive | > 100 µM | 18.3 µM | > 100 µg/mL | > 100 µg/mL | > 100 µM | > 100 µM | inactive | > 100 µM | > 100 µg/mL | > 100 µM |  | inactive | inactive
3 | COc1cc([C@@H]2c3cc4c(cc3[C@@H](O[C@@H]3O[C@@H]5CO[C@@H](C)O[C@H]5[C@H](O)[C@H]3O)[C@H]3COC(=O)[C@H]23)OCO4)cc(OC)c1O [ETOPOSIDE] |  |  |  | 1.1 µM | 3.1 µM |  |  | 10.6 µM | 0.8 µM |  | 1.9 µM |  | 0.5 µM |  |  | 
4 | CC1(C)S[C@@H]2[C@H](NC(=O)[C@H](N)c3ccccc3)C(=O)N2[C@H]1C(=O)O [AMPICILLIN] | 4.5 µM | 0.6 µM |  |  |  | 4.5 µM | 1.1 µM |  |  |  |  | < 0.6 µM |  |  |  | 
5 | Para-Hydroxymercuribenzoic acid |  |  |  |  |  |  |  |  |  |  |  |  |  | 104 µM |  | 
